According to ChEMBL document CHEMBL1125901, “Synthesis and siderophore activity of albomycin-like peptides derived from N5-acetyl-N5-hydroxy-L-ornithine” (1991):
Calls of active or inactive are those of the source. The rule behind the calls is not given here.

Tests used:
[1] = tested on: Shigella flexneri; experiment: The relative ability of compound to promote the growth of Shigella flexneri SA 240, a strain lacking the ability to synthesize siderophores was measured as zone stimulation at concentration of 500 uM; assay type: functional
How it was run: (§1)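 SA240 (S. flexneri 2a SA100 iucD::Tn5, a siderophore-synthesis mutant) was grown overnight in Luria broth, then seeded at 10^3/mL into Luria agar with the iron chelator EDDA (250 µg/mL). Compounds were made as 10 mM water stocks and diluted in water to the test levels. Sterile disks holding 10 µL were laid on the agar and incubated 18 h at 37 °C. Diameters of the growth-stimulation zones were measured.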

[2] = tested on: Shigella flexneri; experiment: The relative ability of compound to promote the growth of Shigella flexneri SA 240, a strain lacking the ability to synthesize siderophores was measured as zone stimulation at concentration of 50 uM; NA=No activity; assay type: functional, organism-based; how it was run: as §1
[3] = tested on: Shigella flexneri; experiment: The relative ability of compound to promote the growth of Shigella flexneri SA 240, a strain lacking the ability to synthesize siderophores was measured as zone stimulation at concentration of 1 mM; assay type: functional; how it was run: as §1
[4] = tested on: Shigella flexneri; experiment: The relative ability of compound to promote the growth of Shigella flexneri SA 240, a strain lacking the ability to synthesize siderophores was measured as zone stimulation at concentration of 5 mM; assay type: functional; how it was run: as §1
[5] = tested on: Shigella flexneri; experiment: The relative ability of compound to promote the growth of Shigella flexneri SA 240, a strain lacking the ability to synthesize siderophores was measured as zone stimulation at concentration of 100 uM; assay type: functional; how it was run: as §1
[6] = tested on: Shigella flexneri; experiment: The relative ability of compound to promote the growth of Shigella flexneri SA 240, a strain lacking the ability to synthesize siderophores was measured as zone stimulation at concentration of 100 uM; NA=No activity; assay type: functional, organism-based; how it was run: as §1
[7] = tested on: Shigella flexneri; experiment: The relative ability of compound to promote the growth of Shigella flexneri SA 240, a strain lacking the ability to synthesize siderophores was measured as zone stimulation at concentration of 5 mM; NA=No activity; assay type: functional, organism-based; how it was run: as §1

SMILES	Zone of stimulation [1] [mm]	Zone of stimulation [2]	Zone of stimulation [3] [mm]	Zone of stimulation [4] [mm]	Zone of stimulation [5] [mm]	Zone of stimulation [6]	Zone of stimulation [7]
CC(=O)N(O)CCC[C@H](NC(=O)[C@H](CCCN(O)C(C)=O)NC(=O)[C@@H](N)CCCN(O)C(C)=O)C(=O)N[C@@H](C(=O)O)c1ccccc1	28	inactive	41	45	17		
CC(=O)N(O)CCC[C@H](NC(=O)[C@H](CCCN(O)C(C)=O)NC(=O)[C@@H](N)CCCN(O)C(C)=O)C(=O)N[C@H](CO)C(=O)O	12		12	18		inactive	
CC(=O)N(O)CCC[C@H](NC(=O)[C@H](CCCN(O)C(C)=O)NC(=O)[C@@H](N)CCCN(O)C(C)=O)C(=O)N[C@H](CO)C(=O)N[C@H](CC(=O)O)C(=O)O							inactive
CC(=O)N(O)CCC[C@H](NC(=O)[C@H](CCCN(O)C(C)=O)NC(=O)[C@@H](N)CCCN(O)C(C)=O)C(=O)O	30	inactive	37	40	13		
CC(=O)N(O)CCC[C@H](NC(=O)[C@H](CCCN(O)C(C)=O)NC(=O)[C@@H](N)CCCN(O)C(C)=O)C(=O)N[C@@H](C(=O)O)c1ccc(O)cc1	25	inactive	40	45	15		
CC(=O)N(O)CCC[C@H](N)C(=O)O							inactive
